Screening results: PubChem, several laboratories
PGE2 EP2 inh = EP2 receptor (human) inhibition; P43116; C6 glioma cells expressing human EP2, cAMP TR-FRET; cells stimulated with saturating PGE2; inhibition, % at 25 µM; 260,000 tested, 0.52% active;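 active means percent inhibition above 40 after rounding to a whole number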;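 further: rat C6 glioma host cells with rolipram phosphodiesterase inhibitor present; the protocol text gives 20 µM as final concentration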
Target sequence (P43116 whole entry, looked up): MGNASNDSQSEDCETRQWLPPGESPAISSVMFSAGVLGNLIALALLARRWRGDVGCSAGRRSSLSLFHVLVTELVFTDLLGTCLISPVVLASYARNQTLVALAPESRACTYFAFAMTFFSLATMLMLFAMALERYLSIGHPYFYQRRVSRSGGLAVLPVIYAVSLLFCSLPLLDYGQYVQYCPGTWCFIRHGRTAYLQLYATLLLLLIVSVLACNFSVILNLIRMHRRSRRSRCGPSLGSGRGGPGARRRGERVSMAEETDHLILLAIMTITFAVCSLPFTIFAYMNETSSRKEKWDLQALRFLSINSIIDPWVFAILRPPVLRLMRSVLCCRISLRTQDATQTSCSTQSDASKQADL
bCat nuc transl = modulators of beta-catenin nuclear translocation; AID 1665; 190,000 tested, 0.3% active; nuclear translocation activity, % at 5 µM; HeLa beta-catenin nuclear translocation, immunofluorescence imaging;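 active means nuclear translocation activity above 50% at 5 µM, with a well cell count of 50 or more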;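 further: per-cell ratio of nuclear to cytoplasmic median beta-catenin stain intensity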
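Test system: HeLa cells, endogenous beta-catenin; Compound: single 5 µM dose plus 0.02–20 µM confirmation series; Times: compound exposure 24 h at 37°C; Signal: fluorescence imaging of beta-catenin antibody stain plus DAPI; Read-out: % activation, nuclear-to-cytoplasmic median beta-catenin signal ratio per cell.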
TbHK1 inh = blocks Trypanosoma brucei hexokinase 1 activity. recombinant TbHK1, G6PDH-coupled NADH A340. inhibition, % at 10 µM. 220,000 tested, 0.11% active;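 active means inhibition of 50% or more in the single-dose primary screen; inactive means inhibition below 50%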
MT stabilizer = microtubule stabilization, imaging screen; 200,000 tested, 0.83% active; HeLa tubulin immunostaining HCS, 24 h; share of cells brighter than vehicle mean+2SD; AID 2205; % tubulin-high responders, % at 10 µM;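 active means plate Z-score above 3 for both tubulin-high and condensed-nucleus cell shares, with cell loss under 80%, at 10 µM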;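 further: anti alpha tubulin signal scored within the nucleus-defined area of each cell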
HMGR II inh = blocks class II HMG-CoA reductase of Enterococcus faecalis | purified E. faecalis HMGR, NADPH absorbance 340 nm kinetic | inhibition, % at 10 µM | 190,000 tested, 0.41% active | AID 1066;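 active means inhibition above a set limit, the median over all tested compounds plus 3 SD, cut at about 9.5% in these data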;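 further: enzyme runs in reverse so mevalonate oxidation gives rising NADPH absorbance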
EP2 modulator = modulates human prostaglandin E2 receptor EP2 signaling; EP2-expressing cells, cAMP HTRF FRET, PGE2 co-stimulation; induction, % at 25 µM; 260,000 tested, 0.83% active; P43116; AID 940;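 active means compounds whose cAMP rise, as percent of the full-agonist control response, exceeds 60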;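 further: rat C6 glioma line stably carrying human EP2 under a CMV promoter; the protocol text gives 20 µM as final concentration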
EP2 confirm = EP2 receptor cAMP induction, counter-screens negative | 1,300 tested, 47% active | shares compounds with EP2 modulator | AID 1080 | C6 glioma EP2 cells, cAMP HTRF induction; plus low (about EC15) PGE2 agonist | calls only at 20 µM (by protocol);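 active means cAMP induction above 50% in the main assay while under 30% in all four parallel counter assays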;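 further: rat C6 glioma cells stably expressing human EP2 receptor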
Of the large screens only hits and unclear results are named; the others gave an inactive call (follow-up assays come after a bar, where shown); ! = not confirmed by another sample. Compounds with a hit are over-represented: about 2.4% of the library has one in this group of screens.

COc1ccc(Cl)cc1-n1c(C)ccc1C	EP2 modulator 69 | EP2 confirm inactive
CCOC(=O)c1c(N)nn(C(=O)C(C)(C)C)c1-c1ccccc1	EP2 modulator 78 (no result: bCat nuc transl) | EP2 confirm active
Fc1ccc(COc2ccc3ccccc3c2CNc2nn[nH]n2)cc1	none
CCN(Cc1ccccc1)C(c1cc2cc(C)cc(C)c2[nH]c1=O)c1nnnn1CCOC (stereo not given)	EP2 modulator 73! | EP2 confirm inactive
Cc1nn2c(N3CCCC3)cc(C(C)C)nc2c1-c1ccccc1	EP2 modulator 75.4 | EP2 confirm active
COc1cc2c(cc1OC)-c1cc(N3CCCc4ccccc43)nc(=O)n1CC2	EP2 modulator 61 | EP2 confirm inactive
CC(=O)O[C@@H]1c2c(ccc3ccc(=O)oc23)OC(C)(C)[C@@H]1OC(=O)CC(C)C	EP2 modulator 64 (no result: bCat nuc transl, TbHK1 inh, MT stabilizer, HMGR II inh) | EP2 confirm active
CC1=CC(C)(C)N2C(=O)C3(SCC(=O)N3c3ccc(F)cc3)c3cc(C)cc1c32 (stereo not given)	EP2 modulator 76.4 | EP2 confirm active
COc1ccccc1N1CC(C(=O)OCC(=O)c2ccccc2)CC1=O (stereo not given)	none (no result: bCat nuc transl, TbHK1 inh, MT stabilizer, HMGR II inh)
CCOc1ccc2cc(C#N)c(SCC(=O)NC(C)CC)nc2c1 (stereo not given)	MT stabilizer 44, EP2 modulator 69 | EP2 confirm inactive
COc1cc2c(cc1OC)-c1cc(Nc3ccc4c(c3)OCCO4)nc(=O)n1CC2	none | EP2 confirm inactive
COc1cc(C)c(NC(c2ccccc2)c2ccccc2)cc1OC	EP2 modulator 66.6 | EP2 confirm active
CCN(CC)S(=O)(=O)c1c(OC)cc(C)c(Cl)c1C	EP2 modulator 66 | EP2 confirm inactive
Cc1cccc2cc(C#N)c(SCC(=O)N3CCN(c4ccccc4F)CC3)nc12	none (no result: bCat nuc transl, TbHK1 inh, MT stabilizer, HMGR II inh)
COc1ccccc1C(=O)NC(=S)Nc1cc(C(=O)O)ccc1C	EP2 modulator 72 | EP2 confirm active
COC(=O)c1nc(NC(=O)C(C)(C)C)n[nH]1	EP2 modulator 66.2 (no result: bCat nuc transl) | EP2 confirm inactive
CCOC(=O)c1c(N)sc(-c2ccccc2)c1C	EP2 modulator 73 | EP2 confirm inactive
O=C(NC1CCCC1)C(c1cccnc1)N(Cc1ccc(F)cc1)C(=O)c1ccco1 (stereo not given)	none (no result: bCat nuc transl, TbHK1 inh, MT stabilizer, HMGR II inh)
O=S(=O)(O)c1cc(S(=O)(=O)O)c2c(N=Nc3cccc4ccccc34)c(O)ccc2c1	none (no result: bCat nuc transl, TbHK1 inh, MT stabilizer, HMGR II inh)
Cc1ccc(-c2cccc(C(=O)NCc3ccccc3)n2)c2ccccc12	EP2 modulator 66 (no result: bCat nuc transl) | EP2 confirm active
CCOC(=O)C1CCN(c2c(C(=O)c3ccccc3)cnc3ccc(CC)cc23)CC1	EP2 modulator 77 | EP2 confirm inactive
Cc1ccc(C(=O)O)cc1NC(=S)NC(=O)C(c1ccccc1)c1ccccc1	none
COc1ccc2cc3c(N)nn(C(=O)Cc4ccccc4OC)c3nc2c1	none (no result: bCat nuc transl)
Cc1oc(-c2ccccc2)cc1C(=O)Nc1cccc(/C=C\C(=O)O)c1	EP2 modulator 82 | EP2 confirm active
CCCc1cc(-c2nc(N)ncc2-c2ccc3c(c2)OCCCO3)c(O)cc1OC	EP2 modulator 88 | EP2 confirm active
Cc1ccc(S(=O)(=O)N(Cc2ccccc2)c2ccccc2C(=O)Nc2ccccc2C(=O)NCc2ccco2)cc1	none
CC(C)OC(=O)c1cc(C(=O)c2cc(Br)ccc2O)coc1=N	none
Brc1ccccc1C1CC(c2ccccc2)=Nc2ccccc2N1 (stereo not given)	none
O=C(c1ccc(F)cc1)N1CCN(C2CCC(c3ccccc3)CC2)CC1 (stereo not given)	none
O=c1c2ccccc2c(C=Nc2ccccc2O)c(O)n1-c1nccs1	none (no result: MT stabilizer, HMGR II inh)
CCOC(=O)CSc1nc2cc(OCC)ccc2cc1C#N	none
CC1CC(C)CN(CC(=O)NC(c2ccccc2)c2ccccc2)C1 (stereo not given)	EP2 modulator 72 | EP2 confirm inactive
COc1cc(C)c(NC(=S)Nc2ccc(C)c(Cl)c2)cc1OC	none
CCOC(=O)C1CCCN(C(=O)c2ccc(C)cc2O)C1 (stereo not given)	EP2 modulator 65.8 (no result: bCat nuc transl) | EP2 confirm inactive
NC(=O)NNc1ncc(C(F)(F)F)cc1Cl	none
COc1cc2ccccc2cc1C(=O)NC(=S)Nc1cc(C(=O)O)ccc1C	EP2 modulator 100 | EP2 confirm active
Nc1cccc2nsnc12	none (no result: MT stabilizer, HMGR II inh)
CS(=O)(=O)N(Cc1ccccc1)c1ccccc1C(=O)Nc1ccccc1C(=O)NCc1ccco1	EP2 modulator 87.9 (no result: bCat nuc transl) | EP2 confirm active
Cc1cc(C)cc(NC(=O)CSc2nnnn2-c2ccc3c(c2)OCCO3)c1	none (no result: bCat nuc transl, TbHK1 inh, MT stabilizer, HMGR II inh)
CC(C)(C)c1nc(SCC(=O)N2CCCCCC2)c2ccccc2n1	none (no result: bCat nuc transl, TbHK1 inh, MT stabilizer, HMGR II inh)
c1ccc(-c2ccc(-c3nccc4ccccc34)[nH]2)cc1	none (no result: MT stabilizer, HMGR II inh)
COc1cccc(C2Nc3ccc(I)cc3C3C=CCC32)c1OC (stereo not given)	none (no result: bCat nuc transl, TbHK1 inh, MT stabilizer, HMGR II inh)
O=C(Oc1ccc(-c2nccc(-c3ccccn3)n2)cc1)c1cccc(C(F)(F)F)c1	EP2 modulator 67 (no result: bCat nuc transl) | EP2 confirm inactive
CC1Cc2ccccc2N1CC(=O)NC(c1ccccc1)c1ccccc1 (stereo not given)	EP2 modulator 72 | EP2 confirm active
COc1cc(/C=N/NS(=O)(=O)c2ccc3ccccc3c2)ccc1OCc1ccc(C(=O)O)cc1	none (no result: MT stabilizer, HMGR II inh)
CC(=O)N(Cc1cccs1)Cc1cc2cc(C)cc(C)c2[nH]c1=O	none (no result: bCat nuc transl, TbHK1 inh, MT stabilizer, HMGR II inh)
COC(=O)c1cc(-c2ccc3c(c2)OCO3)nc2ccccc12	EP2 modulator 68.0 | EP2 confirm inactive
COc1cccc(C(=O)Nc2ccc(-c3nc4ccccc4o3)c(O)c2)c1	none
O=C(Cc1ccsc1)N1CCC[C@H](Cn2nc(-c3cccs3)ccc2=O)C1	none (no result: bCat nuc transl, TbHK1 inh, MT stabilizer, HMGR II inh)
Cc1ccc(CN(CCN(C)C)Cc2c(C)nc3sccn23)o1	none (no result: bCat nuc transl, TbHK1 inh, MT stabilizer, HMGR II inh)
COc1ccc(C2C(C(=O)Nc3cccc(OC)c3)c3ccccc3C(=O)N2C)cc1 (stereo not given)	none
O=C(c1ccccn1)N1CCC(n2nnc(-c3ccc(F)cc3)n2)CC1	none (no result: PGE2 EP2 inh, bCat nuc transl, TbHK1 inh, MT stabilizer, HMGR II inh)
COc1ccc(N2CCN(C(c3ccc(F)cc3)c3nnnn3Cc3ccco3)CC2)cc1 (stereo not given)	none (no result: bCat nuc transl, TbHK1 inh, MT stabilizer, HMGR II inh)
CCSc1ccccc1C(=O)n1nnc2ccccc21	EP2 modulator 67.6 | EP2 confirm inactive
CN1CCCN(C(=O)Cc2c(Cl)cccc2Cl)c2nc3ccccc3nc21	EP2 modulator 70 (no result: bCat nuc transl) | EP2 confirm active
N/C(CSc1nc(-c2ccccc2)c(-c2ccccc2)o1)=N\O	EP2 modulator 67 | EP2 confirm active
